{"source": "ChEMBL document CHEMBL1137240", "about": "“Conjugation of adenosine and hexa-(D-arginine) leads to a nanomolar bisubstrate-analog inhibitor of basophilic protein kinases” (J Med Chem, 2006)", "key": {"[1]": {"target": "MAP kinase-activated protein kinase 2 (Homo sapiens) (UniProt P49137)", "sequence (P49137 whole entry, looked up)": "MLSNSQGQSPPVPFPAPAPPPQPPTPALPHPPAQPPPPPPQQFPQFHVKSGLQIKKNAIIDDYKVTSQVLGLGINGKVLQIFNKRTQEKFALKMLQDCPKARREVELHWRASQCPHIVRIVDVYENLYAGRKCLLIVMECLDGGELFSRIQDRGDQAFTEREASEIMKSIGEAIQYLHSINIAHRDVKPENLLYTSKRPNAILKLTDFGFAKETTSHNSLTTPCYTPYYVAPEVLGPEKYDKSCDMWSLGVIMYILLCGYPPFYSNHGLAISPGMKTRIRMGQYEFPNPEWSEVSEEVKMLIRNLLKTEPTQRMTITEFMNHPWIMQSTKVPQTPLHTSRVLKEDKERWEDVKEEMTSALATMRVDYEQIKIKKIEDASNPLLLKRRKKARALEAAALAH", "assay": "Percent residual activity, relative to control, of MAPKAP-K2 at 1 uM concentration of inhibitor in presence of 20 uM ATP", "how_it_was_run": "(§1)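 It is expressed as percent of activity in control incubations without inhibitor, as the mean of duplicate determinations. The protocol follows earlier published panel methods.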"}, "[2]": {"target": "Serine/threonine-protein kinase 3 (Homo sapiens) (UniProt Q13188)", "sequence (Q13188 whole entry)": "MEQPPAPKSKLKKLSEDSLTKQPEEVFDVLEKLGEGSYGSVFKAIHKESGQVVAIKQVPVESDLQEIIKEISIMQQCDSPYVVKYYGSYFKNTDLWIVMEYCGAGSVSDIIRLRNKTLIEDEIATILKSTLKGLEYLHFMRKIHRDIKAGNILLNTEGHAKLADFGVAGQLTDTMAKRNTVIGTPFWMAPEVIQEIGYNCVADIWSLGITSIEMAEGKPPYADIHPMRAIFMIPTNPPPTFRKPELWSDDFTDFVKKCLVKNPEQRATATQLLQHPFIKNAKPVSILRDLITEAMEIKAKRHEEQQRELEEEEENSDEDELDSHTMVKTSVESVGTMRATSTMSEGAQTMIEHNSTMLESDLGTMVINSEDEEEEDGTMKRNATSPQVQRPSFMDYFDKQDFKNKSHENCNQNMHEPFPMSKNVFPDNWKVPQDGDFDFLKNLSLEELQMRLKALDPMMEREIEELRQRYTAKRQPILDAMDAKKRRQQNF", "assay": "Percent residual activity, relative to control, of MST2 at 1 uM concentration of inhibitor in presence of 20 uM ATP", "how_it_was_run": "as §1"}, "[3]": {"target": "Serine/threonine-protein kinase D1 (Homo sapiens) (UniProt Q15139)", "assay": "Percent residual activity, relative to control, of PKD1 at 1 uM concentration of inhibitor in presence of 50 uM ATP", "how_it_was_run": "as §1"}, "[4]": {"target": "Serine/threonine-protein kinase PLK1 (Homo sapiens) (UniProt P53350)", "assay": "Percent residual activity, relative to control, of PLK1 at 1 uM concentration of inhibitor in presence of 5 uM ATP", "how_it_was_run": "as §1"}, "Homo sapiens [5]": {"species": "Homo sapiens", "assay": "Percent residual activity, relative to control, of CAMK-1 at 1 uM concentration of inhibitor in presence of 50 uM ATP", "how_it_was_run": "as §1"}, "[6]": {"target": "Aurora kinase B (Homo sapiens) (UniProt Q96GD4)", "assay": "Percent residual activity, relative to control, of Aurora-B at 1 uM concentration of inhibitor in presence of 20 uM ATP", "how_it_was_run": "as §1"}, "[7]": {"target": "Casein kinase I (Homo sapiens) (UniProt Q9HCP0+P78368+P48730+P49674+P48729)", "assay": "Percent residual activity, relative to control, of CK1 at 1 uM concentration of inhibitor in presence of 20 uM ATP", "assay_type": "protein assay", "how_it_was_run": "as §1"}, "[8]": {"target": "SRSF protein kinase 1 (Homo sapiens) (UniProt Q96SB4)", "assay": "Percent residual activity, relative to control, of SRPK1 at 1 uM concentration of inhibitor in presence of 50 uM ATP", "how_it_was_run": "as §1"}, "[9]": {"target": "Serine/threonine-protein kinase N2 (Homo sapiens) (UniProt Q16513)", "sequence (Q16513 whole entry, looked up)": "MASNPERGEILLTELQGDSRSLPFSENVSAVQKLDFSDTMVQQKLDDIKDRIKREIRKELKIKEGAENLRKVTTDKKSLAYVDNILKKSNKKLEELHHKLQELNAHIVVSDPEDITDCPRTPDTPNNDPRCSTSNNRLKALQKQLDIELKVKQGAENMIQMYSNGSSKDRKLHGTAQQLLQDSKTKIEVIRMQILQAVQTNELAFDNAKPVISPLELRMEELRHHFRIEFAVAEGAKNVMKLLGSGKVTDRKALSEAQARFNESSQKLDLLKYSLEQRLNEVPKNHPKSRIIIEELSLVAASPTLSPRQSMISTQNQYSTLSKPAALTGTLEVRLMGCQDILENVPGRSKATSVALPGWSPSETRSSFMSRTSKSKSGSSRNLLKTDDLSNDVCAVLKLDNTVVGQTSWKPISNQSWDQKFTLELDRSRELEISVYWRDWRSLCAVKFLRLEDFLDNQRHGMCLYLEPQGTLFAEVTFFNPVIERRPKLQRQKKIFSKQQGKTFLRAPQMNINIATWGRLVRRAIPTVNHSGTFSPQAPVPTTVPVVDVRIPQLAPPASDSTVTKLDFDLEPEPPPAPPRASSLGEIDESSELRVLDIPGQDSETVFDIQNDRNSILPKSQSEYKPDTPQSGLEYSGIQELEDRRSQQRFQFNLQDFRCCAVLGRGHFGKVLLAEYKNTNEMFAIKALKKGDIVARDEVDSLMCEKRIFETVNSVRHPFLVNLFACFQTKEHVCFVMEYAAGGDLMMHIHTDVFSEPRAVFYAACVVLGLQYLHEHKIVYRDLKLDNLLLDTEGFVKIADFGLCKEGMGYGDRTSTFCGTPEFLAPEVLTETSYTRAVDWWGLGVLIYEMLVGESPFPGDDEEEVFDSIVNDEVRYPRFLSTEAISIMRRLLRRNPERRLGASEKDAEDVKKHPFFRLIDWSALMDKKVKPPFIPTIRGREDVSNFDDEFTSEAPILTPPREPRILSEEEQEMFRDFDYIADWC", "assay": "Percent residual activity, relative to control, of PRK2 at 1 uM concentration of inhibitor in presence of 5 uM ATP", "how_it_was_run": "as §1"}, "[10]": {"target": "Mitogen-activated protein kinase 11 (Homo sapiens) (UniProt Q15759)", "assay": "Percent residual activity, relative to control, of SAPK2b/p38ss2 at 1 uM concentration of inhibitor in presence of 20 uM ATP", "how_it_was_run": "as §1"}, "[11]": {"target": "RAC-beta serine/threonine-protein kinase (Homo sapiens) (UniProt P31751)", "assay": "Percent residual activity, relative to control, of PKB beta at 1uM concentration of inhibitor in presence of 50uM ATP", "how_it_was_run": "as §1"}, "[12]": {"target": "Tyrosine-protein kinase CSK (Homo sapiens) (UniProt P41240)", "sequence (P41240 2-450 limits assumed)": "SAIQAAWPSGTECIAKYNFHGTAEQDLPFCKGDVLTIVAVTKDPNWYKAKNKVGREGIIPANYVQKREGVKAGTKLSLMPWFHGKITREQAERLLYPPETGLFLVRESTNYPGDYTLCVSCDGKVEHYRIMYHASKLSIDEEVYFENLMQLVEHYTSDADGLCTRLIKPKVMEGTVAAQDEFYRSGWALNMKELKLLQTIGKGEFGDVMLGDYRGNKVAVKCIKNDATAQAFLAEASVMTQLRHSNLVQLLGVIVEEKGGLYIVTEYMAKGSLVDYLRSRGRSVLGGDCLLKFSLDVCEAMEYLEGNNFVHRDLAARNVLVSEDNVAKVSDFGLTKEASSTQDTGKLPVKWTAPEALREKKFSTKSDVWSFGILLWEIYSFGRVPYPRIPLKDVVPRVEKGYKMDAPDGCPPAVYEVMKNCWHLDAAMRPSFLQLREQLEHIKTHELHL", "assay": "Percent residual activity, relative to control, of CSK at 1 uM concentration of inhibitor in presence of 20 uM ATP", "how_it_was_run": "as §1"}, "[13]": {"target": "3-phosphoinositide-dependent protein kinase 1 (Homo sapiens) (UniProt O15530)", "sequence (O15530 whole entry)": "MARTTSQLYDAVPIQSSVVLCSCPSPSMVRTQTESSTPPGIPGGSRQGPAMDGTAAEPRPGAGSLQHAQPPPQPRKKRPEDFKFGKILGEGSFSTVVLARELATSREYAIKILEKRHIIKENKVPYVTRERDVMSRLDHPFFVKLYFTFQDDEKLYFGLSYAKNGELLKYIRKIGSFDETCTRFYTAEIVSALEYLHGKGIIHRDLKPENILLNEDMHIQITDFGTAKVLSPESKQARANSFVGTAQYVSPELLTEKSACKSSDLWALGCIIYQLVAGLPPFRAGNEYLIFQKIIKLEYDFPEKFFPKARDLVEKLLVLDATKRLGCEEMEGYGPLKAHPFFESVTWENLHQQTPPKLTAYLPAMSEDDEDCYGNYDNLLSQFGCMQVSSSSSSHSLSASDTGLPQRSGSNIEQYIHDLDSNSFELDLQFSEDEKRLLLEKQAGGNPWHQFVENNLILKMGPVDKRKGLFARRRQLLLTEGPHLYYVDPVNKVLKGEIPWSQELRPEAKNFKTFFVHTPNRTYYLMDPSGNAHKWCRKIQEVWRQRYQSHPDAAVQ", "assay": "Percent residual activity, relative to control, of PDK1 at 1 uM concentration of inhibitor in presence of 20 uM ATP", "how_it_was_run": "as §1"}, "[14]": {"target": "Serine/threonine-protein kinase Chk2 (Homo sapiens) (UniProt O96017)", "sequence (O96017 whole entry)": "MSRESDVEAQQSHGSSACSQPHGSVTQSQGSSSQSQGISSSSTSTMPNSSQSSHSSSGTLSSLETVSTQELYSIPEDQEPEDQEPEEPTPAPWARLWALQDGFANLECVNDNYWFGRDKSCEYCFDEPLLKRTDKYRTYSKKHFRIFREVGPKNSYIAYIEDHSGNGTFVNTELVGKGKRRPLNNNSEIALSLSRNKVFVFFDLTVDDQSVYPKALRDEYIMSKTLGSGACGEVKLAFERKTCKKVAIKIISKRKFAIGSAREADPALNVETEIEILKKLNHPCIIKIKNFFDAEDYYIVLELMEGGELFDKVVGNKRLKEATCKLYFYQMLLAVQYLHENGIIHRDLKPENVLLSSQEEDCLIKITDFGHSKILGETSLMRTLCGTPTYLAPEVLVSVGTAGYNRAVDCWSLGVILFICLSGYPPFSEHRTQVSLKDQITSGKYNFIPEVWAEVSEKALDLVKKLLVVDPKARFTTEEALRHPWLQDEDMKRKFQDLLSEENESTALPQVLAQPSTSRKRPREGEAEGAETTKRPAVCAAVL", "assay": "Percent residual activity, relative to control, of CHK2 at 1uM concentration of inhibitor in presence of 20uM ATP", "how_it_was_run": "as §1"}, "Homo sapiens [15]": {"species": "Homo sapiens", "assay": "Percent residual activity, relative to control, of MAPKAP-K1b/Rsk2 at 1 uM concentration of inhibitor in presence of 50 uM ATP", "how_it_was_run": "as §1"}, "[16]": {"target": "Cyclin-dependent kinase 2/cyclin A (Homo sapiens) (UniProt P24941+P20248+P78396)", "assay": "Percent residual activity, relative to control, of CDK2 (with cyclin A) at 1 uM concentration of inhibitor in presence of 20 uM ATP", "assay_type": "protein-complex assay", "how_it_was_run": "as §1"}, "[17]": {"target": "Serine/threonine-protein kinase Nek6 (Homo sapiens) (UniProt Q9HC98)", "sequence (Q9HC98 whole entry)": "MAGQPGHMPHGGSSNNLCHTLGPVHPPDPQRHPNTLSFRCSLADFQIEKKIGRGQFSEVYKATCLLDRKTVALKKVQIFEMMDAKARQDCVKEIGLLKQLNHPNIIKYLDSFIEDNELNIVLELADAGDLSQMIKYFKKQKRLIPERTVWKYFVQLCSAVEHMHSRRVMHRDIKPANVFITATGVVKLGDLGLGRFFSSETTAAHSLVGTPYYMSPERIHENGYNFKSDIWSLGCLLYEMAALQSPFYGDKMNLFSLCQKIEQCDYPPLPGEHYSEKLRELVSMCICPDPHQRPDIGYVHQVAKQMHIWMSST", "assay": "Percent residual activity, relative to control, of NEK6 at 1 uM concentration of inhibitor in presence of 50 uM ATP", "how_it_was_run": "as §1"}, "[18]": {"target": "MAP kinase-activated protein kinase 3 (Homo sapiens) (UniProt Q16644)", "assay": "Percent residual activity, relative to control, of MAPKAP-K3 at 1 uM concentration of inhibitor in presence of 20 uM ATP", "how_it_was_run": "as §1"}, "[19]": {"target": "cAMP-dependent protein kinase catalytic subunit alpha (Homo sapiens, UniProt P17612)", "assay": "Inhibitory potency towards human cAPK C alpha in the presence of 100 uM ATP and 30 uM TAMRA-kemptide", "how_it_was_run": "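cAPK catalytic subunit (about 1 nM) incubated at 30 °C with inhibitor at various concentrations in 50 mM Hepes pH 7.5, 10 mM Mg acetate, 0.2 mg/mL BSA, 30 µM TAMRA-kemptide; reaction started with 100 µM ATP. Stopped at fixed times by 20-fold dilution in 75 mM phosphoric acid, then normal-phase TLC with fluorescence imaging (532 nm excitation). IC50 determined.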"}, "[20]": {"target": "Mitogen-activated protein kinase 12 (Homo sapiens) (UniProt P53778)", "sequence (P53778 whole entry)": "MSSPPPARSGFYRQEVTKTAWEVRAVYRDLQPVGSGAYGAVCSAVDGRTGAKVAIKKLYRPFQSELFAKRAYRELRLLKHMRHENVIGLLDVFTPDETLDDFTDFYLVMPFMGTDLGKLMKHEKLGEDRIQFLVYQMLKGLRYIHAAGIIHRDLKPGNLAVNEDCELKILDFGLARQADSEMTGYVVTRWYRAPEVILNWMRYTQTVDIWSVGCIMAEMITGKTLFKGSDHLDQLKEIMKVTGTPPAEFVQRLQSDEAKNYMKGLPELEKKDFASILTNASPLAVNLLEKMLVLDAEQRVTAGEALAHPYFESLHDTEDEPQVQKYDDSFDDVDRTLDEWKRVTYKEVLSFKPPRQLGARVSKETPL", "assay": "Percent residual activity, relative to control, of SAPK3/p38 gamma at 1 uM concentration of inhibitor in presence of 5 uM ATP", "how_it_was_run": "as §1"}, "[21]": {"target": "Serine/threonine-protein kinase Nek2 (Homo sapiens) (UniProt P51955)", "sequence (P51955 whole entry)": "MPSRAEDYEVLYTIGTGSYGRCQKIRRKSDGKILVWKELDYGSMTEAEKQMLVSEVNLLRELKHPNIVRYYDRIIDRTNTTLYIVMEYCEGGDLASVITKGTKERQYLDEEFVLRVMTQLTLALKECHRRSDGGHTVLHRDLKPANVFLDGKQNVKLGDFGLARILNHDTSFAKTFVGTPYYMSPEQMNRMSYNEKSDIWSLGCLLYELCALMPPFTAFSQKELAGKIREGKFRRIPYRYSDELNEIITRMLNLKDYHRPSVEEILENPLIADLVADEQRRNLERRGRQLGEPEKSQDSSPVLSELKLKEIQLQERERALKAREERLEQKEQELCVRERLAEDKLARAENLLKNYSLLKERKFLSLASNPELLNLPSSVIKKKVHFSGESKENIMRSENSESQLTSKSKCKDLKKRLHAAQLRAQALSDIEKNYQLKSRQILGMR", "assay": "Percent residual activity, relative to control, of NEK2a at 1 uM concentration of inhibitor in presence of 50 uM ATP", "how_it_was_run": "as §1"}, "[22]": {"target": "MAP/microtubule affinity-regulating kinase 3 (Homo sapiens) (UniProt P27448)", "assay": "Percent residual activity, relative to control, of MARK3 at 1uM concentration of inhibitor in presence of 5uM ATP", "how_it_was_run": "as §1"}, "[23]": {"target": "AMP-activated protein kinase, AMPK (Homo sapiens) (UniProt P54646+O43741+P54619+Q9UGJ0+Q9Y478+Q13131+Q9UGI9)", "assay": "Percent residual activity, relative to control, of AMPK at 1 uM concentration of inhibitor in presence of 50 uM ATP", "assay_type": "protein-complex assay", "how_it_was_run": "as §1"}, "[24]": {"target": "Dual specificity tyrosine-phosphorylation-regulated kinase 1A (Homo sapiens) (UniProt Q13627)", "assay": "Percent residual activity, relative to control, of DYRK1a at 1 uM concentration of inhibitor in presence of 50 uM ATP", "how_it_was_run": "as §1"}, "[25]": {"target": "Serine/threonine-protein kinase Sgk1 (Homo sapiens) (UniProt O00141)", "sequence (O00141 whole entry)": "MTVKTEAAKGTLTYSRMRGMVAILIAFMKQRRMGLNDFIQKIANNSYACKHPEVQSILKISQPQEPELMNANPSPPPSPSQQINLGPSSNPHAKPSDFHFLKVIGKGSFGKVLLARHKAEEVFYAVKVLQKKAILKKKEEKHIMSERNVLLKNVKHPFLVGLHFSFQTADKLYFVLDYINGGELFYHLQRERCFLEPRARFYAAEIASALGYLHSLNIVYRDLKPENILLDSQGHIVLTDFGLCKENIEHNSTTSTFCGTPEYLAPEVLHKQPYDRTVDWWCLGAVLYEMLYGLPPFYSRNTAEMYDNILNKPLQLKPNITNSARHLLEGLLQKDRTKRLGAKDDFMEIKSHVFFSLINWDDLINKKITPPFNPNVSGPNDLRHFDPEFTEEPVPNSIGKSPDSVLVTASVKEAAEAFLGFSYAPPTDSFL", "assay": "Percent residual activity, relative to control, of SGK at 1 uM concentration of inhibitor in presence of 20 uM ATP", "how_it_was_run": "as §1"}}, "note": "pIC50: −log10 of the molar value."}
{"compound": "N=C(N)NCCC[C@@H](NC(=O)[C@@H](CCCNC(=N)N)NC(=O)[C@@H](CCCNC(=N)N)NC(=O)[C@@H](CCCNC(=N)N)NC(=O)[C@@H](CCCNC(=N)N)NC(=O)[C@@H](CCCNC(=N)N)NC(=O)CCCCCNC(=O)[C@H]1O[C@@H](n2cnc3c(N)ncnc32)[C@H](O)[C@@H]1O)C(N)=O", "values": [{"measurement": "Activity", "setting": "[1]", "value": 85, "unit": "%"}, {"measurement": "Activity", "setting": "[2]", "value": 77, "unit": "%"}, {"measurement": "Activity", "setting": "[3]", "value": 54, "unit": "%"}, {"measurement": "Activity", "setting": "[4]", "value": 81, "unit": "%"}, {"measurement": "Activity", "setting": "Homo sapiens [5]", "value": 15, "unit": "%"}, {"measurement": "Activity", "setting": "[6]", "value": 103, "unit": "%"}, {"measurement": "Activity", "setting": "[7]", "value": 106, "unit": "%"}, {"measurement": "Activity", "setting": "[8]", "value": 100, "unit": "%"}, {"measurement": "Activity", "setting": "[9]", "value": 2, "unit": "%"}, {"measurement": "Activity", "setting": "[10]", "value": 85, "unit": "%"}, {"measurement": "Activity", "setting": "[11]", "value": 3, "unit": "%"}, {"measurement": "Activity", "setting": "[12]", "value": 48, "unit": "%"}, {"measurement": "Activity", "setting": "[13]", "value": 62, "unit": "%"}, {"measurement": "Activity", "setting": "[14]", "value": 14, "unit": "%"}, {"measurement": "Activity", "setting": "Homo sapiens [15]", "value": 12, "unit": "%"}, {"measurement": "Activity", "setting": "[16]", "value": 88, "unit": "%"}, {"measurement": "Activity", "setting": "[17]", "value": 94, "unit": "%"}, {"measurement": "Activity", "setting": "[18]", "value": 67, "unit": "%"}, {"measurement": "pIC50", "setting": "[19]", "value": 6.96}, {"measurement": "Activity", "setting": "[20]", "value": 111, "unit": "%"}, {"measurement": "Activity", "setting": "[21]", "value": 82, "unit": "%"}, {"measurement": "Activity", "setting": "[22]", "value": 40, "unit": "%"}, {"measurement": "Activity", "setting": "[23]", "value": 48, "unit": "%"}, {"measurement": "Activity", "setting": "[24]", "value": 72, "unit": "%"}, {"measurement": "Activity", "setting": "[25]", "value": 16, "unit": "%"}]}
